Measurements reported in ChEMBL document CHEMBL5712896, “Targeting EHMT2 reverses EGFR-TKI resistance in NSCLC by epigenetically regulating the PTEN/AKT signaling pathway” (2018).
Calls of active or inactive are those of the source. No cut-off for these calls is given here.

Columns and labels:
PC-9/ER [1] = test: Induction of apoptosis in human PC-9/ER cells assessed as increased cleaved-PARP expression at 10 uM measured by Western blot analysis; assay type: functional, cell-based
Summary of the method: (§1)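 Resistant PC9/ER and HCC827/ER cells treated with 10 μM epigenetic inhibitor (DMSO control). Cleaved PARP detected by western blot on 10–15% SDS-PAGE with ECL, normalized to β-actin.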

PC-9/ER [2] = test: Antiproliferative activity against human PC-9/ER cells assessed as inhibition of cell growth upto 10 uM incubated for 48 hrs by MTT assay; assay type: functional, cell-based
Summary of the method: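 PC9/ER cells (made resistant by 3 months in Erlotinib, 0.5–2 μM, RPMI-1640 with 10% FBS) seeded at 8 × 10^4 cells/ml, left overnight, then exposed to 5 or 10 μM inhibitor (DMSO control) for 48 h. MTT (2.5 mg/ml stock) was added for 4 h at 37 °C, formazan dissolved in DMSO, OD read at 570 nm.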

HCC827ER [3] = test: Induction of apoptosis in human HCC827ER cells assessed as increased cleaved-PARP expression at 10 uM measured by Western blot analysis; assay type: functional, cell-based; summary of the method: as §1
PC-9/ER [4] = test: Induction of apoptosis in human PC-9/ER cells assessed as viable cells at 10 uM for 48 hrs by annexin V/PI staining based flow cytometric analysis (reference value: 94.2%); assay type: functional; conditions: read-out: Activity
HCC827ER [5] = test: Induction of apoptosis in human HCC827ER cells assessed as early apoptotic cells at 10 uM for 48 hrs by annexin V/PI staining based flow cytometric analysis (reference value: 1.8%); assay type: functional
PC-9/ER [6] = test: Induction of apoptosis in human PC-9/ER cells assessed as early apoptotic cells at 10 uM for 48 hrs by annexin V/PI staining based flow cytometric analysis (reference value: 1.9%); assay type: functional
PC-9/ER [7] = test: Induction of apoptosis in human PC-9/ER cells assessed as late apoptotic cells at 10 uM for 48 hrs by annexin V/PI staining based flow cytometric analysis (reference value: 3.8%); assay type: functional
HCC827ER [8] = test: Induction of apoptosis in human HCC827ER cells assessed as necrotic cells at 10 uM for 48 hrs by annexin V/PI staining based flow cytometric analysis (reference value: 0.3%); assay type: functional
HCC827ER [9] = test: Induction of apoptosis in human HCC827ER cells assessed as viable cells at 10 uM for 48 hrs by annexin V/PI staining based flow cytometric analysis (reference value: 94.4%); assay type: functional; conditions: read-out: Activity
PC-9/ER [10] = test: Induction of apoptosis in human PC-9/ER cells assessed as necrotic cells at 10 uM for 48 hrs by annexin V/PI staining based flow cytometric analysis (reference value: 0.1%); assay type: functional
HCC827ER [11] = test: Induction of apoptosis in human HCC827ER cells assessed as late apoptotic cells at 10 uM for 48 hrs by annexin V/PI staining based flow cytometric analysis (reference value: 3.5%); assay type: functional
[12] = Upregulation of PTEN mRNA expression level in human PC-9/ER cells assessed as increase in fold change at 10 uM by Western blot analysis; assay type: functional; conditions: in the assay text read “real-time RT-PCR” for “Western blot analysis”
Summary of the method: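 PC9/ER cells were treated with 10 μM UNC0638 or transfected with 20 nM EHMT2 siRNA, with DMSO or scramble siRNA as controls. Total RNA was extracted, reverse transcribed, and PTEN mRNA measured by SYBR Green real-time RT-PCR, normalized to GAPDH and expressed as fold change versus control. PTEN protein was checked separately by western blot against β-actin.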

PC-9/ER [13] = test: Antitumor activity against human PC-9/ER cells xenografted in SCID mouse assessed as inhibition of tumor growth at 2.5 mg/kg, ip bid for 3 weeks; assay type: functional, organism-based
Summary of the method: (§2)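 Male SCID mice, 7–8 weeks old, injected s.c. in the right flank with 5 × 10^6 PC9/ER cells in PBS. At an average tumor volume of 50 mm3, randomized into groups of n = 6: saline, UNC0642 2.5 mg/kg bid i.p., Erlotinib 12.5 mg/kg/day i.p., or both. Tumor volume tracked and body weight recorded; tumors weighed after sacrifice at 3 weeks.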

Mus musculus [14] = test: In vivo inhibition of AKT phosphorylation in human PC-9/ER cells xenografted SCID mouse assessed as reduction of H3K9Me2 expression at 2.5 mg/kg, ip bid for 3 weeks; assay type: functional, organism-based
Summary of the method: (§3)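 Tumors were excised after 3 weeks from PC9/ER xenografts in SCID mice dosed with UNC0642 (2.5 mg/kg bid i.p.) with or without Erlotinib (12.5 mg/kg/day i.p.), saline as control. Tissue lysates were run on western blot for H3K9Me2, PTEN, p-AKT and AKT, normalized to β-actin or Histone3.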

PC-9/ER [15] = test: Antitumor activity against human PC-9/ER cells xenografted in SCID mouse assessed as reduction of tumor weight at 2.5 mg/kg, ip bid for 3 weeks relative to control; assay type: functional; set-up: scale not given: the % may be the effect or the level left; summary of the method: as §2
Mus musculus [16] = test: In vivo inhibition of AKT phosphorylation in human PC-9/ER cells xenografted SCID mouse assessed as increase in PTEN expression at 2.5 mg/kg, ip bid for 3 weeks; assay type: functional, organism-based; summary of the method: as §3
PC-9/ER [17] = test: Antitumor activity against human PC-9/ER cells xenografted in SCID mouse assessed as reduction of tumor weight at 2.5 mg/kg, ip bid for 3 weeks in presence of erlotinib relative to control; assay type: functional; set-up: scale not given: the % may be the effect or the level left; summary of the method: as §2

SMILES: Nc1ncn([C@@H]2O[C@H](CO)[C@@H](O)[C@H]2O)c(=O)n1
- Activity (PC-9/ER [1]): Active
- Activity (PC-9/ER [2]): Active
- Activity (HCC827ER [3]): Active

SMILES: CC[C@H](C)n1cc(C)c2c(C(=O)NCc3c(C)cc(C)[nH]c3=O)cc(-c3ccc(N4CCNCC4)nc3)cc21
- Activity (PC-9/ER [1]): Active
- Activity (PC-9/ER [2]): Active
- Activity (HCC827ER [3]): Active

SMILES: O=C(/C=C/c1cccc(S(=O)(=O)Nc2ccccc2)c1)NO [BELINOSTAT]
- viability at 10 µM (PC-9/ER [4]): 75.8%
- Activity (HCC827ER [5]): 9.4%
- Activity (PC-9/ER [6]): 12.8%
- Activity (PC-9/ER [7]): 10.5%
- Activity (PC-9/ER [2]): Active
- Activity (HCC827ER [8]): 1.3%
- viability at 10 µM (HCC827ER [9]): 82.3%
- Activity (PC-9/ER [10]): 0.9%
- Activity (HCC827ER [11]): 7%

SMILES: O=C(O)CCNc1cc(N2CCc3ccccc3CC2)nc(-c2ccccn2)n1
- Activity (PC-9/ER [1]): inactive
- Activity (HCC827ER [3]): inactive

SMILES: COc1cc2c(NC3CCN(C(C)C)CC3)nc(C3CCCCC3)nc2cc1OCCCN1CCCC1
- fold change (FC) [12]: 2.5
- viability at 10 µM (PC-9/ER [4]): 38.5%
- Activity (HCC827ER [5]): 43.1%
- Activity (PC-9/ER [1]): Active
- Activity (PC-9/ER [6]): 40.8%
- Activity (PC-9/ER [7]): 20.5%
- Activity (PC-9/ER [2]): Active
- Activity (HCC827ER [8]): 0%
- Activity (HCC827ER [3]): Active
- viability at 10 µM (HCC827ER [9]): 41.9%
- Activity (PC-9/ER [10]): 0.2%
- Activity (HCC827ER [11]): 15%

SMILES: COc1cc2nc(N3CCCC3)nc(NCCCCCN3CCCC3)c2cc1OC
- Activity (PC-9/ER [1]): inactive
- Activity (HCC827ER [3]): inactive

SMILES: Cc1sc2c(c1C)C(c1ccc(Cl)cc1)=N[C@@H](CC(=O)OC(C)(C)C)c1nnc(C)n1-2
- viability at 10 µM (PC-9/ER [4]): 89.8%
- Activity (HCC827ER [5]): 26.4%
- Activity (PC-9/ER [6]): 4.8%
- Activity (PC-9/ER [7]): 5.2%
- Activity (PC-9/ER [2]): Active
- Activity (HCC827ER [8]): 0.2%
- viability at 10 µM (HCC827ER [9]): 63.4%
- Activity (PC-9/ER [10]): 0.2%
- Activity (HCC827ER [11]): 10%

SMILES: Cc1cn(CCN2CCN(c3ccccc3-c3cc(C#N)cc(C(=O)NCCCN4CCCC4)c3)CC2)c2ccccc12
- Activity (PC-9/ER [1]): inactive
- Activity (HCC827ER [3]): inactive

SMILES: COc1cc2c(NC3CCN(C(C)C)CC3)nc(N3CCC(F)(F)CC3)nc2cc1OCCCN1CCCC1
- Activity (PC-9/ER [13]): Active
- inhibition (Mus musculus [14]): Active
- Activity (PC-9/ER [15]): 37.2%
- inhibition (Mus musculus [16]): Active
- Activity (PC-9/ER [17]): 68.2%

SMILES: CC(C)N(C[C@H]1O[C@@H](n2cnc3c(N)ncnc32)[C@H](O)[C@@H]1O)[C@H]1C[C@@H](CCc2nc3cc(C(C)(C)C)ccc3[nH]2)C1
- Activity (PC-9/ER [1]): inactive
- Activity (HCC827ER [3]): inactive
